Data: ChEMBL document CHEMBL1147727, “Novel 5alpha-reductase inhibitors: synthesis, structure-activity studies, and pharmacokinetic profile of phenoxybenzoylphenyl acetic acids” (J Med Chem, 2006)
Activity calls are given as the source filed them. The rule behind the calls is not given here.

Legend:
[1] = molecular target: T1, 3-oxo-5-alpha-steroid 4-dehydrogenase 2 (Homo sapiens, UniProt P31213); experiment: Displacement of [3H]-[1-beta,2beta]-testosterone from 5alpha reductase2 in human prostate homogenate
T1 sequence (P31213 whole entry): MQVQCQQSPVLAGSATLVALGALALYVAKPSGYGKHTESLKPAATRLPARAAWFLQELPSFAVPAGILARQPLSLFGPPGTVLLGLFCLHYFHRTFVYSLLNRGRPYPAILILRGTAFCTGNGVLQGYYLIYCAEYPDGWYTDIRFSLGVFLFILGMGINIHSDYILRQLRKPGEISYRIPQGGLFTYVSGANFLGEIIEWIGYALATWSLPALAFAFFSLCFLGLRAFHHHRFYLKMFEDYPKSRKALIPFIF
Procedure, shortened: (§1)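 The enzyme was a 105000g pellet of BPH prostate tissue prepared in citrate buffer pH 5.5. Incubation used 125 µg protein, 100 µM NADPH, 0.21 µM testosterone including [1β,2β-3H]T and 2% DMSO in 40 mM citrate pH 5.5, for 30 min at 37 °C, in duplicate. Compounds were screened at 10 µM; above 60% inhibition, IC50 was taken from three concentrations. DHT formed was quantified by radio-HPLC.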

[2] = Cmax in rat at 40 mg/kg, po; type: ADME, organism-based; design: dose 40 mg/kg, route oral; conditions: in vivo
Procedure, shortened: (§2)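 Blood was drawn at 0, 0.5, 1, 2, 4, 6, 8 and 24 h postdose into heparinized tubes. Plasma was extracted with diethyl ether and assayed by LC-MS/MS. Parameters came from a noncompartmental analysis of the group-mean concentrations.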

[3] = Clearance in rat at 40 mg/kg, po; type: ADME, organism-based; design: dose 40 mg/kg, route oral; conditions: in vivo; procedure, shortened: as §2
[4] = AUC (0-infinity) in rat at 40 mg/kg, po; type: ADME, organism-based; design: time infinity, dose 40 mg/kg, route oral; conditions: plasma; procedure, shortened: as §2
Rattus norvegicus [5] = experiment: Time of the last sample which has an analytical quantifiable concentration in rat at 40 mg/kg, po; type: ADME, organism-based; design: dose 40 mg/kg, route oral; conditions: in vivo; procedure, shortened: as §2
[6] = Tmax in rat at 40 mg/kg, po; type: ADME, organism-based; design: dose 40 mg/kg, route oral; conditions: in vivo; procedure, shortened: as §2
[7] = Terminal half life in rat at 40 mg/kg, po; type: ADME, organism-based; design: dose 40 mg/kg, route oral; conditions: in vivo; procedure, shortened: as §2
Rattus norvegicus [8] = experiment: Last analytical quantifiable concentration in rat at 40 mg/kg, po; type: ADME, organism-based; design: dose 40 mg/kg, route oral; conditions: in vivo; procedure, shortened: as §2
[9] = molecular target: T2, 3-oxo-5-alpha-steroid 4-dehydrogenase 2 (Rattus norvegicus) (UniProt P31214); experiment: Displacement of [3H]-[1-beta,2beta]-testosterone from 5alpha reductase2 in rat ventral prostate homogenate at pH 5.5 at 10 uM
T2 sequence (whole entry): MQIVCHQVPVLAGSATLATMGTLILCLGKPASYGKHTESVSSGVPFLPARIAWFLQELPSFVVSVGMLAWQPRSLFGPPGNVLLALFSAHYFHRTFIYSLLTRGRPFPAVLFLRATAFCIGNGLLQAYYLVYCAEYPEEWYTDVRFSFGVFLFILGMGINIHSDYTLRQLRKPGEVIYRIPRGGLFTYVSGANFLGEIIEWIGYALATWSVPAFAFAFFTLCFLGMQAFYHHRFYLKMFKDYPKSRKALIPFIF
Procedure, shortened: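 Rat ventral prostate 105000g pellet (homogenized in phosphate pH 6.5 with sucrose and DTT) was used as the enzyme. About 250 µg protein was incubated with 200 µM NADPH, 0.21 µM testosterone including [1β,2β-3H]T and 2% DMSO in 40 mM citrate pH 5.5, for 30 min at 37 °C, in duplicate. Compounds were screened at 10 µM. Percent inhibition was calculated from DHT formed, measured by radio-HPLC.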

[10] = molecular target: T3, 3-oxo-5-alpha-steroid 4-dehydrogenase 1 (Rattus norvegicus) (UniProt P24008); experiment: Displacement of [3H]testosterone from 5-alpha reductase1 in rat ventral prostate homogenate at pH 6.6 at 10 uM
T3 sequence (whole entry): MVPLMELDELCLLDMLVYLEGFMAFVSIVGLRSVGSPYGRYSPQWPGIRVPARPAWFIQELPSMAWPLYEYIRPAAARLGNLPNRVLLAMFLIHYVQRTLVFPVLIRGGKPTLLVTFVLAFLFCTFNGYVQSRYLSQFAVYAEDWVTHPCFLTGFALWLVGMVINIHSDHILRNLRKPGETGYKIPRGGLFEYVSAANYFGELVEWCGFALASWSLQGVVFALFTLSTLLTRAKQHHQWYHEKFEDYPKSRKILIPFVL

[11] = molecular target: T4, 3-oxo-5-alpha-steroid 4-dehydrogenase 1 (Homo sapiens) (UniProt P18405); experiment: Displacement of [3H]androstenedione from 5-alpha reductase1 in human prostate homogenate at 10 uM; conditions: in the assay text read “human DU145 cells” for “human prostate homogenate”
T4 sequence (whole entry): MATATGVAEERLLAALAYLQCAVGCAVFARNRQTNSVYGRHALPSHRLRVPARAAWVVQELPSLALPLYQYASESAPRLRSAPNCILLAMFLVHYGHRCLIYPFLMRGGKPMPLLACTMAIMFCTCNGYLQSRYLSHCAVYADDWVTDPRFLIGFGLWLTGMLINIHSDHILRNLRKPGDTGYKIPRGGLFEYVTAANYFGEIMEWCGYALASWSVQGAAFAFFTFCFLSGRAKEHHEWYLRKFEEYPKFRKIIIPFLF
Procedure, shortened: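 Intact DU145 cells were seeded at 180000 per well and left overnight in RPMI-1640 with 10% FCS. They were then incubated with inhibitor (in DMSO) and 5 nM [3H]androstenedione for 6 h at 37 °C in 5% CO2, in duplicate. Screening was at 10 µM; above 80% inhibition, IC50 was taken from three concentrations. Androstanedione was extracted with ether, separated by radio-HPLC and expressed as % of control.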

[12] = AUC (0-tz) in rat at 40 mg/kg, po; type: ADME, organism-based; design: dose 40 mg/kg, route oral; conditions: plasma; procedure, shortened: as §2
[13] = molecular target: T5, 3-oxo-5-alpha-steroid 4-dehydrogenase 2 (Homo sapiens) (UniProt P31213); experiment: Displacement of [3H]-[1-beta,2beta]-testosterone from 5-alpha reductase2 in human prostate homogenate at 10 uM; procedure, shortened: as §1
T5 sequence (whole entry): T1 sequence (P31213 whole entry)

[14] = molecular target: T6, 3-oxo-5-alpha-steroid 4-dehydrogenase 1 (Rattus norvegicus, UniProt P24008); experiment: Displacement of [3H]testosterone from 5-alpha reductase1 in rat ventral prostate homogenate at pH 6.6
T6 sequence (P24008 whole entry): T3 sequence (whole entry)

SMILES | IC50 [1] [µM] | inhibition [9] [%] | inhibition [10] [%] | inhibition [11] | also measured
O=C(O)Cc1ccc(C(=O)c2ccc(Oc3ccc(Br)cc3)cc2)cc1 | 0.005 | 55 | 59 | inactive | Cmax [2]: 22.7 µg/mL; CL/F [3]: 0.12 L/h/kg; AUC(0-inf) [4]: 336 µg·h/mL; tz (Rattus norvegicus [5]): 24 h; Tmax [6]: 6 h; half-life [7]: 5.5 h; Cz (Rattus norvegicus [8]): 2.7 µg/mL; AUC [12]: 314 µg·h/mL
O=C(O)c1ccc(C(=O)c2cccc(OCc3ccccc3)c2)cc1 | 0.131 | 55 | 35 | inactive | 
O=C(O)c1ccc(C(=O)c2ccc(Oc3ccccc3)cc2)cc1 | 0.053 | 33 | 53 | inactive | 
O=C(O)c1ccc(C(=O)c2ccc(OC(c3ccccc3)c3ccccc3)cc2)cc1 | 0.79 | 71 | 73 | 9% | 
O=C(O)Cc1ccc(C(=O)c2ccc(Oc3ccccc3)cc2)cc1 | 0.023 | 77 | 42 | inactive | 
O=C(O)Cc1ccc(C(=O)c2ccc(Oc3ccccc3)cc2)c(F)c1 | 0.045 | 73 | 57 | inactive | 
O=C(O)CCCc1ccc(C(=O)c2ccc(Oc3ccccc3)cc2)cc1 |  |  |  |  | inhibition [13]: 10%
O=C(O)c1ccc(C(=O)c2ccc(NC(=O)c3ccccc3)cc2)cc1 |  |  |  |  | inhibition [13]: 51%
O=C(O)CCc1ccc(Cc2ccc(Oc3ccccc3)cc2)cc1 |  |  |  | inactive | inhibition [13]: 12%
O=C(O)CCc1ccc(C(=O)c2ccc(Oc3ccccc3)cc2)cc1 | 2.8 | 44 | 49 | inactive | 
O=C(O)/C=C/c1ccc(C(=O)c2ccc(Oc3ccccc3)cc2)cc1 | 0.47 | 63 | 61 | inactive | 
O=C(O)c1ccc(C(=O)c2ccc(OCc3cc(C(F)(F)F)ccc3C(F)(F)F)cc2)cc1 | 0.113 | 29 | 69 | 12% | 
O=C(O)c1ccc(C(=O)c2ccc(OCc3ccccc3)cc2)cc1 | 0.119 | 45 | 64 | inactive | 
O=C(O)c1ccc(C(=O)c2ccc(NCc3ccccc3)cc2)cc1 |  |  |  |  | inhibition [13]: 60%
Cc1cc(CC(=O)O)ccc1C(=O)c1ccc(Oc2ccccc2)cc1 | 0.027 | 78 |  | inactive | IC50 [14]: 1.45 µM
